Bioassay records (PubChem)
Compounds with a hit are over-represented: about 3.7% of the library has one in this group of screens.
hERG protect: hERG (human) protection from proarrhythmic block; Q12809; CHO-hERG, FluxOR thallium flux, dofetilide IC70 present; activation (rescue from dofetilide block), less the hit threshold, % at 10 µM; actives 0.51% (n = 310,000); AID 1511;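 active = activation above the mean of controls blocked by dofetilide plus 5 SD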;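 note: thallium influx through hERG after potassium depolarization seen as dye fluorescence rise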
KCNQ1 pot: potentiators or activators of human KCNQ1 potassium channel; P51787; CHO-K1 KCNQ1, thallium flux FluxOR fluorescence; stronger effect = higher value; B-score at 10 µM; actives 0.35% (n = 310,000);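 active = fluorescence ratio B-score, a plate-corrected score, at least three library SD, with initial intensity B-score within 5 SD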
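System: Stable KCNQ1 CHO-K1 line | Incubation: 90 min dye loading and 20 min compound exposure, both at room temperature | Measure: Ratio B score | Medium: Assay buffer for compound exposure, DMSO matched across wells | Compound dosing: Single-concentration screen | Probe or stimulus: K+/Tl+ depolarizing stimulus | Measured by: Kinetic FluxOR fluorescence, 10 s baseline plus 110 s post-stimulus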
KCNK3 inh: human KCNK3 channel inhibition, primary screen | O14649 | AID 602410 | actives 0.84% (n = 340,000) | CHO-KCNK3 thallium flux, FluxOR fluorescence; stronger effect = lower value | B-score at 10 µM;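 active = B-score under library mean minus 4 SD, starting fluorescence ratio at most library mean plus 5 SD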;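 note: more negative B-score means stronger inhibition of thallium flux through KCNK3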
Kir21 block: inhibitors of mouse Kir2.1 inward-rectifier potassium channel; HEK293-Kir2.1, FluxOR thallium flux fluorescence; stronger effect = lower value; actives 0.85% (n = 310,000); B-score at 10 µM; P35561; AID 1672;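 active = fluorescence ratio B-score at or below minus 3 SD of library scores, with starting-brightness B-score within 2 SD, cut at about -4.2 in these data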;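 note: channel flux triggered by added potassium and thallium sulfate stimulus; B-score of peak minus minimum fluorescence over baseline after thallium stimulus; more negative B-score means stronger Kir2.1 block with less thallium influx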
KCNK9 block: human KCNK9 channel inhibition; HEK293 KCNK9, FluxOR thallium flux fluorescence; stronger effect = lower value; actives 1.2% (n = 310,000); Q9NPC2; B-score at 10 µM;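 active = ratio B-score over 3 SD below the library mean, with starting fluorescence within 5 SD of its mean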;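 note: negative B-score means less thallium flux so channel inhibition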
KCNQ1 inh: blocks the human KCNQ1 potassium channel. CHO-K1 KCNQ1, FluxOR thallium flux fluorescence; stronger effect = higher value. B-score at 10 µM. actives 1.3% (n = 310,000). AID 2642;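 active = compounds whose thallium flux B-score, printed positive for inhibition, exceeds three library SD while starting fluorescence stays within three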;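 note: channel opened by potassium depolarization with thallium stimulus after 20 min compound exposure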
KCNQ1 block val: reconfirmed blocker of the human KCNQ1 potassium channel; shares compounds with KCNQ1 inh; KCNQ1 cell line, FluxOR thallium flux fluorescence; inhibition, % at 10 µM; actives 93% (n = 1,600); AID 588353;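 active = primary screen active, with duplicate mean exceeding buffer control mean plus 3 SD of buffer wells, cut at about 28% in these data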
CHO Tl flux: activity in parental CHO cells lacking KCNQ1 | parental CHO-K1, FluxOR thallium flux fluorescence ratio; stronger effect = lower value; zero means no signal rise above baseline | fluorescence ratio (Tl flux) at 10 µM | shares compounds with KCNQ1 inh | actives 21% (n = 1,600) | AID 588366;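 active = mean of duplicate thallium-flux fluorescence ratios in parental host cells more than 5 SD below the buffer control mean, cut at about 0.38 in these data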;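 note: ratio is peak minus minimum fluorescence divided by baseline fluorescence; actives read low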
KCNQ1 APC inh: human KCNQ1 inhibition validated by electrophysiology. calls only at 10 µM. KCNQ1-CHO cells, automated patch clamp current. shares compounds with KCNQ1 inh. actives 20% (n = 490). AID 624120;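 active = KCNQ1 current drop exceeding 3 SD of negative control wells, seen in both duplicate runs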;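 note: steady state current during a 2 s step from -80 to +40 mV; negative values mean current inhibition and positive values mean potentiation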
KCNQ2 inh: selectivity of KCNQ1 inhibitors: inhibition of rat KCNQ2 channel | inhibition, % at 10 µM | actives 71% (n = 1,600) | shares compounds with KCNQ1 inh | KCNQ2 cells, FluxOR thallium flux fluorescence;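 active = mean percent inhibition of the KCNQ2 thallium signal more than 5 SD above the buffer-only control wells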;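 note: KCNQ2 expressed in CHO cells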
Target sequence (O88943 whole entry, looked up): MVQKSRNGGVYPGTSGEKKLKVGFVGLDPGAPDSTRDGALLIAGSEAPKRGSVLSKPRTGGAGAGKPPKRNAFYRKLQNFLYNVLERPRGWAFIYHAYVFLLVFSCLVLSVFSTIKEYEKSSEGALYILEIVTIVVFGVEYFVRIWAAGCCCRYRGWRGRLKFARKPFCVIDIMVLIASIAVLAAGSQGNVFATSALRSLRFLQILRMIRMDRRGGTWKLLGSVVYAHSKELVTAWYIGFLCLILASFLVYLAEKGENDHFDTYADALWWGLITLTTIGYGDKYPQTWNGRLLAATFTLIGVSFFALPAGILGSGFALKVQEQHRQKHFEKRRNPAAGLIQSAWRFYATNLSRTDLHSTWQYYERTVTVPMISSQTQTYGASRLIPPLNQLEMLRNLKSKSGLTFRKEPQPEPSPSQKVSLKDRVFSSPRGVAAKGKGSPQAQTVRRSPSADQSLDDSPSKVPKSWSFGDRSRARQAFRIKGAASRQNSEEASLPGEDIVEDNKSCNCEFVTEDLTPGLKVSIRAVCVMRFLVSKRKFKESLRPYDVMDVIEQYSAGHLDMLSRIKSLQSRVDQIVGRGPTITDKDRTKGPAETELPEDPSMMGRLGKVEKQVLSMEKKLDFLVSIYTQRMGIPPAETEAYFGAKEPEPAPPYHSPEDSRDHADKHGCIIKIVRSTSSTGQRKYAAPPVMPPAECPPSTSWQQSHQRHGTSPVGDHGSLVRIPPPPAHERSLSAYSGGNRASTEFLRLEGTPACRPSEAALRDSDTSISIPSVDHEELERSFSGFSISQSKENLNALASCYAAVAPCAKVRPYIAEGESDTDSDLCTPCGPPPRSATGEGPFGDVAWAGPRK
KCNQ1-KCNE1 inh: human KCNQ1/KCNE1 inhibition in KCNQ1 specificity screen. shares compounds with KCNQ1 inh. KCNQ1/KCNE1 cells, FluxOR thallium flux fluorescence. inhibition, % at 10 µM. actives 77% (n = 1,600);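 active = mean percent inhibition of duplicate wells above the buffer-only control mean plus 3 SD of those controls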
Numbers stand for hits; n = inactive; x = no result given; + = active, no number.

SMILES	hERG protect	KCNQ1 pot	KCNK3 inh	Kir21 block	KCNK9 block	KCNQ1 inh	KCNQ1 block val	CHO Tl flux	KCNQ2 inh	KCNQ1-KCNE1 inh	others
CCC1(C)Cc2ccccc2-c2nc(-c3ccccc3)oc(=O)c21 (stereo unspecified)	n	n	n	n	n	8	92.5	n	102.3%	104.5%	KCNQ1 APC inh=n
COc1cc(/C=N/NC(=S)NC2CC3CC2C2C=CCC32)ccc1O (stereo unspecified)	n	n	n	n	n	n	x	x	x	x
O=C(O)CSc1nc(SCc2ccccc2Cl)nc2c1CCCC2	n	n	n	n	n	n	x	x	x	x
Cc1cc(NC(=O)CSCC(=O)N(C)Cc2c(F)cccc2Cl)no1	n	n	n	n	n	n	x	x	x	x
CCOC(=O)c1ccc2c(c1)nc(SC(C)C(=O)NCC1CCCO1)n2CC (stereo unspecified)	x	x	n	x	x	x	x	x	x	x
O=C(Cn1ccc(=O)[nH]c1=O)Nc1ccc(O)c([N+](=O)[O-])c1	x	x	n	x	x	x	x	x	x	x
COc1ccc(C(C)=O)cc1CSc1nncn1C	n	n	n	n	n	8	64	n	60%	35%
O=C(c1ccc(Br)cc1)N1CCC2(CC1)NCCc1[nH]cnc12	n	n	n	n	n	n	x	x	x	x
COc1ccc(-c2csc3ncnc(N4CCN(c5ccccc5O)CC4)c23)cc1	n	n	n	n	n	8	n	n	110.3%	n
Cc1cccc(-c2nc(Nc3ccc(N4CCOCC4)cc3)c3ccccc3n2)c1	n	n	n	n	n	13	108	n	90%	148%	KCNQ1 APC inh=n
C=CC[C@@H](CC(=O)N[C@H](CO)Cc1ccccc1)C(=O)NCCOC(=O)[C@@H](CC=C)CC(=O)OC(C)(C)C	x	x	n	x	x	x	x	x	x	x
Cc1cc2nc(CCN(C(=S)NCC(C)C)C3CCCC3)[nH]c2cc1C	n	n	n	n	n	8	167	n	101%	n	KCNQ1 APC inh=n
CCN(c1ccc(OC)cc1)S(=O)(=O)c1nnc(NC(=O)c2ccccc2Cl)s1	n	n	n	n	n	n	x	x	x	x
O=C(Nc1ccccc1)c1ccc(S(=O)(=O)NCc2ccco2)cc1	n	n	n	n	n	n	x	x	x	x
COc1ccc(C)cc1NS(=O)(=O)c1ccc(NS(=O)(=O)c2ccc(NC(C)=O)cc2)cc1	n	n	n	n	n	n	x	x	x	x
COc1ccc(N=C2SC(CC(=O)Nc3cccc(Cl)c3)C(=O)N2Cc2ccco2)cc1 (stereo unspecified)	n	n	n	n	n	12	92.5	n	93.3%	136.5%	KCNQ1 APC inh=n
COc1ccc(/C=C/C(O)=C2/C(=O)NC3(C)CC2c2ccccc2O3)c(OC)c1OC (stereo unspecified)	n	n	n	n	n	n	x	x	x	x
COc1cccc(NC(=S)NNC(=O)c2ccccc2OC(F)F)c1	n	n	n	n	n	n	x	x	x	x
COC(=O)C1=C(C)NC2=C(C(=O)CCC2)C1c1ccsc1 (stereo unspecified)	n	n	x	n	n	n	x	x	x	x
COc1ccc(NC(=S)N(CCCN2CCOCC2)C(C)c2cc3ccccc3o2)cc1 (stereo unspecified)	n	n	n	n	n	n	x	x	x	x
CCc1noc(C)c1C(=O)N1CCCSC1=Nc1ccccc1	n	n	n	n	n	8	101.0	n	59.3%	66.0%	KCNQ1 APC inh=+
C=CCSc1nc2c(c(C3CC=CCC3)c1C#N)CCC2 (stereo unspecified)	n	n	n	n	-7.69	6	87.5	n	101.3%	143.0%	KCNQ1 APC inh=n
O=C(Nc1nc(-c2ccccc2)cs1)C1CCCCN1S(=O)(=O)c1ccc(Cl)cc1 (stereo unspecified)	n	n	n	n	n	10	90	n	93%	131%	KCNQ1 APC inh=n
COc1ncnc2c1sc1nc(-c3ccccc3)c3c(c12)CCCC3	n	n	n	n	n	10	103	n	96%	131%	KCNQ1 APC inh=n
S=C(NCC1CCCCC1)Nc1ccc(Oc2ccccc2)cc1	n	n	n	n	n	9	81.0	n	65.0%	n
SMILES	hERG protect	KCNQ1 pot	KCNK3 inh	Kir21 block	KCNK9 block	KCNQ1 inh	KCNQ1 block val	CHO Tl flux	KCNQ2 inh	KCNQ1-KCNE1 inh	others
Cc1cccc(NS(=O)(=O)c2ccc(C3CCCCC3)cc2)c1	n	n	n	n	n	7	n	n	n	n
CCOc1ccccc1N1CC(C(=O)N(C)Cc2cccnc2)CC1=O (stereo unspecified)	n	n	n	n	n	n	x	x	x	x
CCOC(=O)COn1c(-n2nc(C)cc2C)nc2ccccc2c1=O	n	n	n	n	n	n	x	x	x	x
CC1CCC(=C(C#N)C(=O)Nc2cccc(Cl)c2)CC1 (stereo unspecified)	n	n	n	n	n	15	96.0	n	93.7%	81.5%	KCNQ1 APC inh=+
Cc1cccc(CSCCNC(=S)Nc2ccccc2)c1	n	n	n	n	n	7	56	n	65%	98%
CN(CC(=O)Nc1cccc(F)c1)C(=O)c1cn(-c2ccccc2)nc1-c1ccccc1	n	n	n	n	n	8	74	n	74%	93%
COc1cc(C)c(CN2CCN(S(=O)(=O)c3ccc(Cl)s3)CC2)cc1OC	x	x	n	x	x	x	x	x	x	x
S=C(Nc1ccccc1)Nc1cccc(Br)c1	n	n	n	n	n	8	60.0	n	n	60.0%
Cc1ccccc1OCC(=O)Nc1ccccc1N1CCCCC1	n	n	n	n	-8	8	120.5	n	95.3%	170.0%	KCNQ1 APC inh=n
COc1ccc(/C=N/Nc2nc(C(=O)O)cs2)cc1	n	n	n	n	n	n	x	x	x	x
Cc1ccccc1NC(=S)N(Cc1ccco1)C(C)c1cccs1 (stereo unspecified)	n	n	n	n	n	n	x	x	x	x
COc1ccc(N2C(=O)CSC23C(=O)N2CCCc4cccc3c42)cc1 (stereo unspecified)	n	n	n	n	n	n	x	x	x	x
CSc1ccc(OC2CCCCC2NS(=O)(=O)c2ccc(Cl)cc2)cc1 (stereo unspecified)	n	n	n	n	n	6	119.5	n	115.0%	142.0%	KCNQ1 APC inh=n
CC(NS(=O)(=O)c1ccccc1)C(c1cccs1)N1CCN(c2ccccc2)CC1 (stereo unspecified)	n	n	n	n	n	n	x	x	x	x
O=C(Nc1nc(-c2ccc(F)c(F)c2)cs1)Nc1ccc(F)cc1F	n	n	n	n	n	n	x	x	x	x
